Assay results reported in ChEMBL document CHEMBL4680335, “Synthesis, anticancer and antimicrobial evaluation of new benzofuran based derivatives: PI3K inhibition, quorum sensing and molecular modeling study” (Bioorg Med Chem, 2021).
Values after ≈ are worked out from the molar mass of the structure shown.

Key:
MCF7 [1] = test: Antiproliferative activity against human MCF7 cells assessed as reduction in cell growth; type: functional, cell-based
HeLa = test: Antiproliferative activity against human HeLa cells assessed as reduction in cell growth; type: functional, cell-based
PC-3 = test: Antiproliferative activity against human PC3 cells assessed as reduction in cell growth; type: functional, cell-based
HepG2 = test: Antiproliferative activity against human HepG2 cells assessed as reduction in cell growth; type: functional, cell-based
Candida albicans [2] = test: Antifungal activity against Candida albicans CS35 assessed as reduction in fungal growth incubated for 18 hrs by two-fold serial dilution method; type: functional
Procedure, shortened: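 Broth microdilution per CLSI M27-A3/M38-A2. Selection: compounds active in agar diffusion. Twofold (1:1) dilutions in 0.1 ml yeast peptone dextrose medium; fluconazole as positive control.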

Pseudomonas aeruginosa [3] = test: Antibacterial activity against Pseudomonas aeruginosa PAO1 assessed as diameter of zone inhibition at 5 mg/ml incubated for 24 hrs by agar plate diffusion method; type: functional; conditions: read-out: DIZ
Procedure, shortened: (§1)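 Cup (well) agar diffusion in Mueller Hinton agar. Overnight MH broth culture diluted to 0.5 McFarland; 20 μL mixed into MH agar at 50 °C, poured into 9-cm plates. Wells cut with a cork borer and filled with 100 μL compound in DMSO (final 5 mg/mL). DMSO as negative control, ampicillin/clavulanic acid as reference. 37 °C, 24 h; inhibition zone diameter in mm.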

Pseudomonas aeruginosa [4] = test: Antibacterial activity against Pseudomonas aeruginosa PAO1 assessed as reduction in bacterial growth incubated for 18 hrs by two-fold serial dilution method; type: functional
Procedure, shortened: (§2)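 Broth microdilution per CLSI 2015. Selection: compounds active in agar diffusion. Twofold (1:1) dilutions in 0.1 ml MH broth; inoculum 5 × 10^6 CFU/ml diluted suspension. Ampicillin/clavulanic acid as positive control.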

Candida albicans [5] = test: Antifungal activity against Candida albicans CS35 assessed as diameter of zone inhibition at 5 mg/ml incubated for 24 hrs by agar plate diffusion method; type: functional; conditions: read-out: DIZ
Procedure, shortened: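 Cup diffusion using Sabouraud's medium for C. albicans. 100 μL compound in DMSO (5 mg/mL) per well, DMSO as negative control, fluconazole as reference. 37 °C, 24 h; inhibition zone diameter in mm.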

[6] = Inhibition of quorum sensing in Chromobacterium violaceum ATCC 12472 assessed as inhibition zone at 5 mg/ml incubated for 48 hrs by well diffusion method; type: functional; conditions: read-out: IZ
Procedure, shortened: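 Chromobacterium violaceum ATCC 12472 grown in LB broth at 28 °C, 48 h. 50 μL inoculated into 5 ml soft LB agar and overlaid on LB agar plates. Wells received 100 μL compound in DMSO (5 mg/ml); DMSO as negative control. 28 °C, 48 h. Growth-inhibition radius r1 and pigment-plus-growth radius r2 measured; QS inhibition = r2 − r1 (mm).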

Staphylococcus aureus [7] = test: Antibacterial activity against Staphylococcus aureus ATCC 29213 assessed as diameter of zone inhibition at 5 mg/ml incubated for 24 hrs by agar plate diffusion method; type: functional; conditions: read-out: DIZ; procedure, shortened: as §1
Bacillus cereus [8] = test: Antibacterial activity against Bacillus cereus UW85 assessed as reduction in bacterial growth incubated for 18 hrs by two-fold serial dilution method; type: functional; procedure, shortened: as §2
Staphylococcus aureus [9] = test: Antibacterial activity against Staphylococcus aureus ATCC 29213 assessed as reduction in bacterial growth incubated for 18 hrs by two-fold serial dilution method; type: functional; procedure, shortened: as §2
Bacillus cereus [10] = test: Antibacterial activity against Bacillus cereus UW85 assessed as diameter of zone inhibition at 5 mg/ml incubated for 24 hrs by agar plate diffusion method; type: functional; conditions: read-out: DIZ; procedure, shortened: as §1
Escherichia coli = test: Antibacterial activity against Escherichia coli ATCC 12435 assessed as diameter of zone inhibition at 5 mg/ml incubated for 24 hrs by agar plate diffusion method; type: functional; conditions: read-out: DIZ; procedure, shortened: as §1
[11] = Safety index, ratio of IC50 for cytotoxicity against human WI-38 cells to IC50 for antiproliferative activity against human MCF7 cells; type: toxicity, cell-based; conditions: WI-38 cells versus MCF7 cells
[12] = target: Phosphatidylinositol 4,5-bisphosphate 3-kinase catalytic subunit alpha isoform (Homo sapiens, UniProt P42336); test: Inhibition of human PI3Kalpha by ELISA
Sequence of Phosphatidylinositol 4,5-bisphosphate 3-kinase catalytic subunit alpha isoform (P42336 whole entry, canonical isoform): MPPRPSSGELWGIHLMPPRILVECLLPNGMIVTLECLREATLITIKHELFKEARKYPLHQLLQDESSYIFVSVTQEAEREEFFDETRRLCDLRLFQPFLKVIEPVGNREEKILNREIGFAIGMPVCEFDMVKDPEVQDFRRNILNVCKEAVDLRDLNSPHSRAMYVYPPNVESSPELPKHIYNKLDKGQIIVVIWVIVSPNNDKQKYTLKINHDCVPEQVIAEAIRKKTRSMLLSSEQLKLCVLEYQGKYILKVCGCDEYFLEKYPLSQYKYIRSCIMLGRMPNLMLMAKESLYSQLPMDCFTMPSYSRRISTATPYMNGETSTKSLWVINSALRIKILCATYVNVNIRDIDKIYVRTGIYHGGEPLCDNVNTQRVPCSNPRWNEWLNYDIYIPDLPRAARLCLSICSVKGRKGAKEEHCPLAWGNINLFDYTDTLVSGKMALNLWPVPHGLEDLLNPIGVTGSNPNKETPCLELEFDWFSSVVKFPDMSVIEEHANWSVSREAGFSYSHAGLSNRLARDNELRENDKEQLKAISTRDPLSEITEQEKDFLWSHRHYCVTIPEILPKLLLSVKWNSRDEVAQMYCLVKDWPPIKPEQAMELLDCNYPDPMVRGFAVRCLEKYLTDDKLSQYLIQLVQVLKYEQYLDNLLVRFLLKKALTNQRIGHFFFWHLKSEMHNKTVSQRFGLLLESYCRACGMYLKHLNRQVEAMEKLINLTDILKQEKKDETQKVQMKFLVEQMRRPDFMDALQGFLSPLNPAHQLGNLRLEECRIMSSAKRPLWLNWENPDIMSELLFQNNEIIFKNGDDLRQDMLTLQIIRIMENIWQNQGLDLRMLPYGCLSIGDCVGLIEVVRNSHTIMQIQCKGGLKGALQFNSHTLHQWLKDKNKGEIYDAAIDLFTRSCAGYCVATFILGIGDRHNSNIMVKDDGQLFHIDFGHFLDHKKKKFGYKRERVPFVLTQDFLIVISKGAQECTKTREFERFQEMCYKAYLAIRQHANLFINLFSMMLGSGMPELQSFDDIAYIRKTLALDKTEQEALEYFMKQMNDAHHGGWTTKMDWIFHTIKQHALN
Procedure, shortened: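 Human PI3Kα activity measured by ELISA in wells coated with a PI3K-specific antibody. Standard or test compound was added at room temperature and absorbance read. A log–log standard curve related absorbance to standard concentration. Percent inhibition was calculated against control, and IC50 was obtained from concentration/inhibition curves.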

[13] = Safety index, ratio of IC50 for cytotoxicity against human WI-38 cells to IC50 for antiproliferative activity against human PC-3 cells; type: toxicity, cell-based; conditions: WI-38 cells versus PC-3 cells
MCF7 [14] = test: Induction of cell cycle arrest in human MCF7 cells assessed as accumulation at G0-G1 phase at […] incubated for 24 hrs by propidium iodide staining based flow cytometry analysis (reference value: 53.89 %); type: functional; parameters: dose or concentration left out as unconfirmed
WI-38 = test: Cytotoxicity against human WI38 cells by MTT assay; type: cell-based
MCF7 [15] = test: Induction of apoptosis in human MCF7 cells assessed as early apoptotic cells at […] incubated for 24 hrs by Annexin V-FITC and propidium iodide staining based flow cytometry analysis (reference value: 0.42 %); type: functional; parameters: dose or concentration left out as unconfirmed
MCF7 [16] = test: Induction of apoptosis in human MCF7 cells assessed as accumulation at preG1 phase at […] incubated for 24 hrs by propidium iodide staining based flow cytometry analysis (reference value: 1.78 %); type: functional; parameters: dose or concentration left out as unconfirmed
MCF7 [17] = test: Induction of apoptosis in human MCF7 cells assessed as necrotic cells at […] incubated for 24 hrs by Annexin V-FITC and propidium iodide staining based flow cytometry analysis (reference value: 1.21 %); type: functional; parameters: dose or concentration left out as unconfirmed
MCF7 [18] = test: Induction of apoptosis in human MCF7 cells assessed as late apoptotic cells at […] incubated for 24 hrs by Annexin V-FITC and propidium iodide staining based flow cytometry analysis (reference value: 0.15 %); type: functional; parameters: dose or concentration left out as unconfirmed
MCF7 [19] = test: Induction of cell cycle arrest in human MCF7 cells assessed as accumulation at G2/M phase at […] incubated for 24 hrs by propidium iodide staining based flow cytometry analysis (reference value: 9.85 %); type: functional; parameters: dose or concentration left out as unconfirmed
[20] = Safety index, ratio of IC50 for cytotoxicity against human WI-38 cells to IC50 for antiproliferative activity against human HepG2 cells; type: toxicity, cell-based; conditions: WI-38 cells versus HepG2 cells
MCF7 [21] = test: Induction of cell cycle arrest in human MCF7 cells assessed as accumulation at S phase at […] incubated for 24 hrs by propidium iodide staining based flow cytometry analysis (reference value: 36.26 %); type: functional; parameters: dose or concentration left out as unconfirmed
[22] = Safety index, ratio of IC50 for cytotoxicity against human WI-38 cells to IC50 for antiproliferative activity against human HeLa cells; type: toxicity, cell-based; conditions: WI-38 cells versus HeLa cells

Structure (SMILES)	IC50 (MCF7 [1]) [µM]	IC50 (HeLa) [µM]	IC50 (PC-3) [µM]	IC50 (HepG2) [µM]	MIC (Candida albicans [2]) [µg/mL]	zone of inhibition at 5000 µg/mL (Pseudomonas aeruginosa [3]) [mm]	MIC (Pseudomonas aeruginosa [4]) [µg/mL]	zone of inhibition at 5000 µg/mL (Candida albicans [5]) [mm]	zone of inhibition at 5000 µg/mL (Staphylococcus aureus [7]) [mm]	MIC (Staphylococcus aureus [9]) [µg/mL]	other results
C/C(=N\Nc1nc(-c2ccc(Cl)cc2)cs1)c1cc2ccccc2o1	29.9	26.6	38.1	23.2	–	–	–	–	–	–	–
COc1ccc(C(=O)CSC(=S)N/N=C(\C)c2cc3ccccc3o2)cc1	38.4	46.9	73.3	31.9	256 (≈ 642 µM)	8	512 (≈ 1280 µM)	5	–	–	–
C/C(=N\Nc1nc(-c2ccc(Br)cc2)cs1)c1cc2ccccc2o1	33.2	32.7	45.2	27.7	–	–	–	–	–	–	–
CN(C)/C=C/C(=O)c1cc2ccccc2o1	–	–	–	–	256 (≈ 1190 µM)	–	–	–	–	–	zone of inhibition at 5000 µg/mL [6]: 5 mm
CC1(C)S[C@@H]2[C@H](NC(=O)[C@H](N)c3ccccc3)C(=O)N2[C@H]1C(=O)O [AMPICILLIN]	–	–	–	–	–	–	> 5000	–	6	128 (≈ 366 µM)	MIC (Bacillus cereus [8]): 128 µg/mL (≈ 366 µM); zone of inhibition at 5000 µg/mL (Bacillus cereus [10]): 10 mm; zone of inhibition at 5000 µg/mL (Escherichia coli): 10 mm
Cc1ccc(/N=N/C(C=O)=C(/O)c2cc3ccccc3o2)cc1	58.6	–	62	46.8	–	10	512 (≈ 1670 µM)	–	6	128 (≈ 418 µM)	MIC (Bacillus cereus [8]): 256 µg/mL (≈ 836 µM)
C/C(=N\Nc1nc(-c2ccccc2)cs1)c1cc2ccccc2o1	8.49	11.7	16.7	10.3	–	–	–	–	–	–	selectivity ratio [11]: 4.91; IC50 [12]: 4.1 µM; selectivity ratio [13]: 2.49; Activity (MCF7 [14]): 39.61%; IC50 (WI-38): 41.7 µM; Activity (MCF7 [15]): 5.92%; Activity (MCF7 [16]): 29.93%; Activity (MCF7 [17]): 9.36%; Activity (MCF7 [18]): 14.65%; Activity (MCF7 [19]): 30.82%; selectivity ratio [20]: 4.04; Activity (MCF7 [21]): 29.57%; selectivity ratio [22]: 3.56
OC(Cn1cncn1)(Cn1cncn1)c1ccc(F)cc1F [FLUCONAZOLE]	–	–	–	–	256 (≈ 836 µM)	–	–	8	–	–	–
O=CC(/N=N/c1ccc([N+](=O)[O-])cc1)=C(\O)c1cc2ccccc2o1	43.2	37.8	49.6	35.4	256 (≈ 759 µM)	10	512 (≈ 1520 µM)	9	6	8 (≈ 23.7 µM)	–
